# Reference: ChEMBL document CHEMBL3259631, “Identification of the first potent, selective and bioavailable PPARα antagonist” (Bioorg Med Chem Lett, 2014)
# pIC50: −log10 of the molar value.
# Biological target: T1, Peroxisome proliferator-activated receptor alpha (Homo sapiens, UniProt Q07869)
# T1 sequence (Q07869 whole entry): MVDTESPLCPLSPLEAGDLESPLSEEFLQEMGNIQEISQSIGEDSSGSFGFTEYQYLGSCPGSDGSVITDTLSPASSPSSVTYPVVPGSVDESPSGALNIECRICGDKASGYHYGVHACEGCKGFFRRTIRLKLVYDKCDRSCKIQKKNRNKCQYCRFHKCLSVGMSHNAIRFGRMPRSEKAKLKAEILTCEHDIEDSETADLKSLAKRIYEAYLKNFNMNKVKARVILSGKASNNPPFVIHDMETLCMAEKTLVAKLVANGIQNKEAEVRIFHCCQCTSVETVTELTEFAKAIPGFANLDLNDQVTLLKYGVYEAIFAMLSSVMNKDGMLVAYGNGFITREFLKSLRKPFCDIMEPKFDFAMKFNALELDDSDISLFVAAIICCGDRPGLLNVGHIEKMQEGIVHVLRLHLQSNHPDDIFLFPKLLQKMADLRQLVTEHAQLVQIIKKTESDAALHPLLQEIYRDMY
# Assay: Antagonist activity at human PPAR-alpha assessed as inhibition of GW7647-induced effect after overnight incubation by cell-based luciferase reporter gene assay
# Conditions: not given
row,SMILES,pIC50
1,CCn1c(CCCc2ccc(OC(C)(C)C(=O)NS(=O)(=O)C3=CCOC=C3)cc2)nn(Cc2ccc(C(C)(C)C)cc2)c1=O,7.38
2,CCn1c(CCCc2ccc(-c3cccc(NS(=O)(=O)c4ccccc4)c3)cc2)nn(Cc2ccc(C(C)(C)C)cc2)c1=O,6.41
3,CCn1c(CCCc2ccc(-c3ccc(NS(=O)(=O)Cc4ccccc4)cc3)cc2)nn(Cc2ccc(C(C)(C)C)cc2)c1=O,6.51
4,CCn1c(CCCc2ccc(OC(C)(C)C(=O)NS(=O)(=O)c3cccnc3)cc2)nn(Cc2ccc(C(C)(C)C)cc2)c1=O,7.10
5,CCn1c(CCCc2ccc(OC(C)(C)C(=O)NS(=O)(=O)C3CCCC3)cc2)nn(Cc2ccc(C(C)(C)C)cc2)c1=O,8.34

# System: not listed separately
# Assay: Solubility of the compound in aqueous buffer at pH 7.4 after 24 hrs by LC-MS/MS analysis
# Type: physicochemical
# Conditions: not given
# Summary of the method: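 Compound from a 10 mM DMSO stock was added to pH 7.4 buffer, vortexed 2 min, then shaken on an orbital shaker for 24 h at room temperature. Samples were then vacuum-filtered through a polycarbonate membrane before measurement.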
row,SMILES,solubility at 24 h
1,CCn1c(CCCc2ccc(-c3cccc(NS(=O)(=O)c4ccccc4)c3)cc2)nn(Cc2ccc(C(C)(C)C)cc2)c1=O,0.037 µM
2,CCn1c(CCCc2ccc(-c3ccc(NS(=O)(=O)Cc4ccccc4)cc3)cc2)nn(Cc2ccc(C(C)(C)C)cc2)c1=O,0.012 µM

# System: not listed separately
# Assay: Metabolic stability in mouse plasma assessed as compound remaining at 1 uM after 30 mins by LC-MS/MS analysis
# Type: ADME, cell-free
# Conditions: read-out: Stability
# Summary of the method: (§1)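 A 30 mM DMSO stock was diluted to 100 µM in acetonitrile, then spiked into thawed mouse plasma (1 µM final) and incubated at 37 °C. Aliquots were precipitated in acetonitrile containing buspirone, shaken 5 min and centrifuged at 4000g for 10 min. Supernatant was analysed by LC-MS/MS. Percent remaining = concentration at each time / t0 concentration × 100; mean of at least three experiments.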
row,SMILES,"remaining at 0.5 h, 1 µM"
1,CCn1c(CCCc2ccc(OC(C)(C)C(=O)NS(=O)(=O)C3=CCOC=C3)cc2)nn(Cc2ccc(C(C)(C)C)cc2)c1=O,86.9%
2,CCn1c(CCCc2ccc(OC(C)(C)C(=O)NS(=O)(=O)c3cccnc3)cc2)nn(Cc2ccc(C(C)(C)C)cc2)c1=O,82.4%
3,CCn1c(CCCc2ccc(OC(C)(C)C(=O)NS(=O)(=O)C3CCCC3)cc2)nn(Cc2ccc(C(C)(C)C)cc2)c1=O,21%

# System: not listed separately
# Assay: Metabolic stability in mouse plasma assessed as compound remaining at 1 uM after 60 mins by LC-MS/MS analysis
# Type: ADME, cell-free
# Conditions: read-out: Stability
# Summary of the method: as §1
row,SMILES,"remaining at 1 h, 1 µM"
1,CCn1c(CCCc2ccc(OC(C)(C)C(=O)NS(=O)(=O)C3=CCOC=C3)cc2)nn(Cc2ccc(C(C)(C)C)cc2)c1=O,86.5%
2,CCn1c(CCCc2ccc(OC(C)(C)C(=O)NS(=O)(=O)c3cccnc3)cc2)nn(Cc2ccc(C(C)(C)C)cc2)c1=O,75.2%
3,CCn1c(CCCc2ccc(OC(C)(C)C(=O)NS(=O)(=O)C3CCCC3)cc2)nn(Cc2ccc(C(C)(C)C)cc2)c1=O,7%

# System: Plasma
# Assay: (§2) Metabolic stability in mouse plasma assessed as compound remaining at 1 uM after 24 hrs by LC-MS/MS analysis
# Type: ADME, cell-free
# Conditions: 24 h, 1 µM
# Summary of the method: as §1
row,SMILES,Stability
1,CCn1c(CCCc2ccc(-c3cccc(NS(=O)(=O)c4ccccc4)c3)cc2)nn(Cc2ccc(C(C)(C)C)cc2)c1=O,136%
2,CCn1c(CCCc2ccc(-c3ccc(NS(=O)(=O)Cc4ccccc4)cc3)cc2)nn(Cc2ccc(C(C)(C)C)cc2)c1=O,133.9%

# System: not listed separately
# Assay: as §2
# Type: ADME, cell-free
# Conditions: read-out: Stability
# Summary of the method: as §1
row,SMILES,"remaining at 24 h, 1 µM"
1,CCn1c(CCCc2ccc(OC(C)(C)C(=O)NS(=O)(=O)c3cccnc3)cc2)nn(Cc2ccc(C(C)(C)C)cc2)c1=O,0.2%
